Assay results reported in ChEMBL document CHEMBL4680070, “A second generation of 1,2,4-oxadiazole derivatives with enhanced solubility for inhibition of 3-hydroxykynurenine transaminase (HKT) from Aedes aegypti” (RSC Med Chem, 2021).
The source made the active and inactive calls. The calls are words filed in the database; no cut-off is given here.

Target: 3-hydroxykynurenine transaminase (Aedes aegypti) (UniProt Q0IG34)
Assay: Competitive inhibition of Aedes aegypti 3-hydroxykynurenine transaminase at 300 uM using varying level of 3-D,L hydroxy kynurenine as substrate by Lineweaver-Burk plot analysis

3-hydroxykynurenine transaminase (Aedes aegypti), sequence (Q0IG34 whole entry): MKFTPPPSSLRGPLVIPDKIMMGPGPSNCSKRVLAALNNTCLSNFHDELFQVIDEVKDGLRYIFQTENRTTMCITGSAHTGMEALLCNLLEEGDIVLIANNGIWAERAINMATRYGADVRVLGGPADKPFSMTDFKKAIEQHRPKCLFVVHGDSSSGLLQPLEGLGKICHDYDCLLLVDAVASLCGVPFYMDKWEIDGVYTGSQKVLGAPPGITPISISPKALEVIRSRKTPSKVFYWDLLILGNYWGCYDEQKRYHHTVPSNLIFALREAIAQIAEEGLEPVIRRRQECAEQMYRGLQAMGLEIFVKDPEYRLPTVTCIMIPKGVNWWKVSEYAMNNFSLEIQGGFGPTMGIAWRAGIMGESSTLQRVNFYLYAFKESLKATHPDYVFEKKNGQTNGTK

| inhibition | SMILES |
| --- | --- |
| Active | O=C(O)CCc1nc(-c2ccccc2)no1 |

Tested on: not listed separately
Assay: Inhibition of recombinant Aedes aegypti RecLab N-terminal Trx-fused/His6-tagged 3-hydroxykynurenine transaminase H360M mutant expressed in Escherichia coli Rosetta 2 (DE3) assessed as reduction in conversion of 3-hydroxy kynurenine to xanthurenic-acid using 3-D,L hydroxy kynurenine as substrate preincubated with PLP cofactor and enzyme and 30 mins later incubated with 3-D,L-HK and measured after 5 mins by microplate reader assay
Procedure, shortened: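 Recombinant AeHKT (2 μg) in 200 mM HEPES/100 mM NaCl with 2 mM 3-D,L-HK, 2 mM sodium pyruvate and 40 μM PLP. Reaction ran 5 min at 50 °C and was stopped with 10 mM FeCl3 in 0.1 M HCl. The XA–Fe3+ complex was read at 570 nm, and XA was quantified against a calibration curve. Run in duplicate.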

| IC50 | SMILES |
| --- | --- |
| 35 µM | COc1ccc(-c2noc(CCC(=O)O)n2)cc1 |
| 68 µM | O=C(O)CCc1nc(-c2cccs2)no1 |
| 54 µM | Cc1cccc(-c2noc(CCCC(=O)O)n2)c1 |
| 63 µM | O=C(O)CCCc1nc(-c2cccc3ccccc23)no1 |
| 77 µM | O=C(O)CCc1nc(-c2ccccc2Cl)no1 |
| 116 µM | O=C(O)CCc1nc(-c2ccccc2F)no1 |
| 119 µM | O=C(O)CCc1nc(-c2ccc(Br)cc2)no1 |
| 85 µM | O=C(O)CCc1nc(-c2ccc(Cl)cc2)no1 |
| 88 µM | Cc1ccc(-c2noc(CCCC(=O)O)n2)cc1 |
| 101 µM | COc1ccc(-c2noc(CCCC(=O)O)n2)cc1 |
| 85 µM | O=C(O)CCc1nc(-c2cccc([N+](=O)[O-])c2)no1 |
| 72 µM | O=C(O)CCCc1nc(-c2ccccc2)no1 |
| 61 µM | O=C(O)CCc1nc(-c2cccc(Br)c2)no1 |
| 73 µM | Cc1ccc(-c2noc(CCC(=O)O)n2)cc1 |
| 83 µM | O=C(O)CCc1nc(-c2ccc3c(c2)OCO3)no1 |
| 76 µM | O=C(O)CCc1nc(-c2ccc([N+](=O)[O-])cc2)no1 |
| 110 µM | O=C(O)CCCc1nc(-c2ccc(Br)cc2)no1 |
| 70 µM | O=C(O)CCCc1nc(-c2ccc(C(F)(F)F)cc2)no1 |
| 86 µM | O=C(O)CCc1nc(-c2ccc(Cl)c(Cl)c2)no1 |
| 124 µM | O=C(O)CCc1nc(-c2ccc(F)cc2)no1 |
| 42 µM | O=C(O)CCCc1nc(-c2ccc(I)cc2)no1 |
| 339 µM | Cc1ccccc1-c1noc(CCC(=O)O)n1 |
| 84 µM | O=C(O)CCc1nc(-c2ccco2)no1 |
| 294 µM | O=C(O)CCCc1nc(-c2ccc(Cl)cc2)no1 |
| 139 µM | O=C(O)CCc1nc(-c2ccccc2)no1 |
| 64 µM | O=C(O)CCCc1nc(-c2ccc(Cl)c(Cl)c2)no1 |
| 42 µM | O=C(O)CCc1nc(-c2ccc(C(F)(F)F)cc2)no1 |
| 110 µM | Cc1cccc(-c2noc(CCC(=O)O)n2)c1 |
| 157 µM | COc1cccc(-c2noc(CCC(=O)O)n2)c1 |
| 87 µM | O=C(O)CCCc1nc(-c2ccc3c(c2)OCO3)no1 |
